# Results: ChEMBL document CHEMBL4017517, “Small Molecule Inhibitors Simultaneously Targeting Cancer Metabolism and Epigenetics: Discovery of Novel Nicotinamide Phosphoribosyltransferase (NAMPT) and Histone Deacetylase (HDAC) Dual Inhibitors” (J Med Chem, 2017)
# Activity calls are given as the source filed them. The calls are words filed in the database; no cut-off is given here.
# How the values were obtained:
# HCT-116 [1] = experiment: Induction of apoptosis in human HCT116 cells assessed as early apoptotic cells at 5 uM after 72 hrs by Annexin V-FITC/propidium iodide staining-based flow cytometric analysis (reference value: 7.82%); type: functional
# Outline: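 HCT116 cells seeded at 5×10^5 cells/mL in six-well plates, treated at 5 μM for 72 h alongside vehicle. Cells trypsinized, washed twice in cold PBS, and resuspended in 1× binding buffer. Stained with annexin V-FITC 15 min at room temperature, then PI 15 min in dark, then flow cytometry.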
# Histone deacetylase 1 [2] = molecular target: T1, Histone deacetylase 1 (Homo sapiens, UniProt Q13547); experiment: Inhibition of human recombinant HDAC1 (1 to 482 residues) expressed in Baculovirus using Ac-Leu-Gly-Lys(Ac)-AMC as substrate preincubated for 5 mins followed by substrate addition measured after 30 mins by fluorescence assay
# T1 sequence (Q13547 whole entry, the tested form may be a part): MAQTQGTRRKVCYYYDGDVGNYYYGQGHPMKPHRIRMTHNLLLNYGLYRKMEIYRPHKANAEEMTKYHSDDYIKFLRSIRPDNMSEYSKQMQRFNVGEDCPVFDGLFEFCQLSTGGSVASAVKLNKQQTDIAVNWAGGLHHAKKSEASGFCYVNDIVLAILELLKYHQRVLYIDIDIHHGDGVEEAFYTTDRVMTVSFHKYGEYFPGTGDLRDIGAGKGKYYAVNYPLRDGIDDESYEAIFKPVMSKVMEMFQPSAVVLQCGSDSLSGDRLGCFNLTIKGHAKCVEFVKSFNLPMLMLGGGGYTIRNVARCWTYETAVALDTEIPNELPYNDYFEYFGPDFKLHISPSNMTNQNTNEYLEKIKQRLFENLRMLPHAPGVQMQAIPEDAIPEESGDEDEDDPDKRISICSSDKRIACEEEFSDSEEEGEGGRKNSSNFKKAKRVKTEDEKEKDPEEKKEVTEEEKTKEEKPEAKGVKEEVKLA
# MDA-MB-231 = experiment: cells; type: functional, cell-based; details: Homo sapiens, MDA-MB-231, 72 h
# Histone deacetylase 2 = Histone deacetylase 2 (Homo sapiens, UniProt Q92769)
# Histone deacetylase 2, sequence (Q92769 whole entry): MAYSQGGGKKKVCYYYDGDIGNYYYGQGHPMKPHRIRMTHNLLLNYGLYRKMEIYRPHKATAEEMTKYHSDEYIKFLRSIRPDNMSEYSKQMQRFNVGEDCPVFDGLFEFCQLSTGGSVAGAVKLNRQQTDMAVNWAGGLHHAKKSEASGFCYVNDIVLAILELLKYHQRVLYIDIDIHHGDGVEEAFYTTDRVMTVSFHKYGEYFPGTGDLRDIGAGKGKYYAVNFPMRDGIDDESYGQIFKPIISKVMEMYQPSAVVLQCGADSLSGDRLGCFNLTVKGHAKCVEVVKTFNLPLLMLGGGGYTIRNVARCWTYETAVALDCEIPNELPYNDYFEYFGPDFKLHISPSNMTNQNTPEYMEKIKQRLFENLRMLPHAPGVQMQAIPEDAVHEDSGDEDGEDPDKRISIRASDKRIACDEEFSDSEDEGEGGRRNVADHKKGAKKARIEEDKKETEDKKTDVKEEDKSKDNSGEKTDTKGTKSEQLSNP
# [3] = molecular target: T2, Protein deacetylase HDAC6 (Homo sapiens, UniProt Q9UBN7); experiment: Inhibition of human recombinant HDAC6 expressed in Baculovirus infected Sf9 cells using Ac-Leu-Gly-Lys(Ac)-AMC as substrate preincubated for 5 mins followed by substrate addition measured after 30 mins by fluorescence assay
# T2 sequence (Q9UBN7 whole entry): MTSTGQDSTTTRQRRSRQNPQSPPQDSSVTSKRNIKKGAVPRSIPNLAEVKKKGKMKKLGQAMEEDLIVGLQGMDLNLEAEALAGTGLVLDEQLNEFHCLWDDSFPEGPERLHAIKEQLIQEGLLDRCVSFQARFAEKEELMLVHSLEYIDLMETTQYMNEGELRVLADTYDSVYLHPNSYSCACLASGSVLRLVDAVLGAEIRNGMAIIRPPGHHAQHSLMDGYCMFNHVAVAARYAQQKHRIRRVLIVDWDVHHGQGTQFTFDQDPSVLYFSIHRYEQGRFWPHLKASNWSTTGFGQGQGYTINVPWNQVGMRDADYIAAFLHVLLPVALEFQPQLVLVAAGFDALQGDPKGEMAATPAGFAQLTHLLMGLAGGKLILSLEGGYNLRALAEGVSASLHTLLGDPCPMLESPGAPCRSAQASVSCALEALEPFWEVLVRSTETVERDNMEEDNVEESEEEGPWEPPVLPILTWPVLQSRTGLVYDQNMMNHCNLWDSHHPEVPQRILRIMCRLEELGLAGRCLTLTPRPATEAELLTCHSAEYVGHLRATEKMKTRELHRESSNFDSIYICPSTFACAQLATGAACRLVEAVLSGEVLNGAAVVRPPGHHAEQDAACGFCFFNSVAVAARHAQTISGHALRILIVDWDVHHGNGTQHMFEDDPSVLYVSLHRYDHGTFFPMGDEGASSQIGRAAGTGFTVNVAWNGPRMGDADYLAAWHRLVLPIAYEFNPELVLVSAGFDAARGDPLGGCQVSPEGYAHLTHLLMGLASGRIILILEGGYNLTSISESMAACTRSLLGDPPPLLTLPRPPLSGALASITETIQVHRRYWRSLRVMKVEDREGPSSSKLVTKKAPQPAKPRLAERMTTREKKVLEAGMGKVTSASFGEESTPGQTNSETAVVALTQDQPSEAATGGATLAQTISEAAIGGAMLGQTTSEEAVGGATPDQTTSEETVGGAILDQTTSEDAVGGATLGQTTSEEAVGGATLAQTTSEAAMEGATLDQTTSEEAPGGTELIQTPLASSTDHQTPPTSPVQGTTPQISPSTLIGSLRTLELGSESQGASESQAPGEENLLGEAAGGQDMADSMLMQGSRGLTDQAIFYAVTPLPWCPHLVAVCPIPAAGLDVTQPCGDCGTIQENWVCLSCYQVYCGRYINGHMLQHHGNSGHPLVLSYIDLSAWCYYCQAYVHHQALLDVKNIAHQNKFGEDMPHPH
# Histone deacetylase 4 = Histone deacetylase 4 (Homo sapiens, UniProt P56524); experiment: Inhibition of GST tagged human recombinant HDAC4 (H86 to 31G) expressed in Baculovirus infected Sf9 insect cells using Ac-Leu-Gly-Lys(Tfa)-AMC as substrate preincubated for 5 mins followed by substrate addition measured after 30 mins by fluorescence assay
# Histone deacetylase 4, sequence (P56524 whole entry): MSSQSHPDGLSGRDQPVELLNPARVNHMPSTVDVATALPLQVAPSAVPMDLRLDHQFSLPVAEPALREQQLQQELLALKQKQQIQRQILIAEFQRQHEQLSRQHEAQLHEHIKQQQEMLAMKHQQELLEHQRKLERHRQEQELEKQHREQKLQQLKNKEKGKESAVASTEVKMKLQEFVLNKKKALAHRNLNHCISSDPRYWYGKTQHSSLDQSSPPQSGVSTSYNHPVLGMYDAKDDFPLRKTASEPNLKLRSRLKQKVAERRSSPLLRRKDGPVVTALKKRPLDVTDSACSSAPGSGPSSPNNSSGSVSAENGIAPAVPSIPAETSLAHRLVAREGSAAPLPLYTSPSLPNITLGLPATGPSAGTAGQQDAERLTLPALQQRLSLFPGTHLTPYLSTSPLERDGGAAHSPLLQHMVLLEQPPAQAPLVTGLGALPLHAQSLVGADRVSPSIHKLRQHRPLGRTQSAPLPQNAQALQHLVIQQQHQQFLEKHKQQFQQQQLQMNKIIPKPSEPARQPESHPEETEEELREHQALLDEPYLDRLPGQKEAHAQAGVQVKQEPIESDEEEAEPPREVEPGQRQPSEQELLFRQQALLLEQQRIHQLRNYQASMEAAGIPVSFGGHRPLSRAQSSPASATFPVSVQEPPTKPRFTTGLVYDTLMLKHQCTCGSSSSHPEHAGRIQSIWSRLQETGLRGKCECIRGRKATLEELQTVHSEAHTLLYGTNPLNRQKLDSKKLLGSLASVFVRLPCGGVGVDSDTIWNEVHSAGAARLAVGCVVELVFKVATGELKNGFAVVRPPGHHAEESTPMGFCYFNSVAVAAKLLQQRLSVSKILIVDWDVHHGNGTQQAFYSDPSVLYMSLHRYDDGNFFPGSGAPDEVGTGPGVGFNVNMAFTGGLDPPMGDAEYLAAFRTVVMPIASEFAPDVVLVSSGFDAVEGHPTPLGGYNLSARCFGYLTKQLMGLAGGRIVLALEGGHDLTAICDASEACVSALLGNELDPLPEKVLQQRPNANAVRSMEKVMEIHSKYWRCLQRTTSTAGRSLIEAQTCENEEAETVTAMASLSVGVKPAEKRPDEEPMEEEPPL
# HCT-116 [4] = experiment: Induction of apoptosis in human HCT116 cells assessed as early apoptotic cells at 5 uM after 72 hrs in presence of autophagy inhibitor wortmannin by Annexin V-FITC/propidium iodide staining-based flow cytometric analysis (reference value: 7.82%); type: functional
# HCT-116 [5] = experiment: Induction of autophagy in human HCT116 cells assessed as increase in LC3-2 level at 5 uM after 24 hrs by Western blot analysis; type: functional, cell-based
# Outline: (§1)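 HCT116 cells exposed to 5 μM for 24, 48 and 72 h; DMSO control. Lysed in RIPA on ice, cleared 12000 × g. 30 μg protein per lane on SDS-PAGE, transferred to PVDF, blocked in 5% BSA. Probed overnight at 4 °C for LC3-II and P-62, then secondary antibody 1.5 h. Infrared imaging detection with quantification.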
# HCT-116 [6] = experiment: Induction of autophagy in human HCT116 cells assessed as increase in LC3-2 level at 5 uM after 48 to 72 hrs by Western blot analysis; type: functional, cell-based; outline: as §1
# HCT-116 [7] = experiment: Induction of autophagy in human HCT116 cells assessed as decrease in P-62 level at 5 uM after 24 to 72 hrs by Western blot analysis; type: functional, cell-based; outline: as §1
# HCT-116 [8] = experiment: Cell cycle arrest in human HCT116 cells assessed as accumulation at G2 phase at 1 uM after 48 hrs by propidium iodide staining based flow cytometry (reference value: 5%); type: functional
# HCT-116 [9] = experiment: Cell cycle arrest in human HCT116 cells assessed as accumulation at G2 phase at 5 uM after 48 hrs by propidium iodide staining based flow cytometry (reference value: 5%); type: functional
# Homo sapiens [10] = species on record: Homo sapiens; experiment: Inhibition of HDAC in human HCT116 cells assessed as increase in acetylated histone H3 level after 24 hrs by Western blot analysis; type: cell-based
# Outline: (§2)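 HCT116 cells treated at 1 and 5 μM for 24 h; DMSO-volume control. PBS-washed, RIPA-lysed on ice 30 min, centrifuged 12000 × g 15 min at 4 °C. 30 μg protein separated by SDS-PAGE, blotted to PVDF, blocked 5% BSA 2 h. Incubated with acetyl-histone H3 or H4 primary antibody overnight at 4 °C, then secondary antibody; infrared imaging.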
# Homo sapiens [11] = species on record: Homo sapiens; experiment: Inhibition of HDAC in human HCT116 cells assessed as increase in acetylated histone H4 level after 24 hrs by Western blot analysis; type: cell-based; outline: as §2
# HCT-116 [12] = experiment: animal or person; type: functional, Homo sapiens; details: Mus musculus, HCT-116, ip, read-out: TGI
# Histone deacetylase 1 [13] = molecular target: T1, Histone deacetylase 1; experiment: Inhibition of human recombinant HDAC1 (1 to 482 residues) expressed in Baculovirus using Ac-Leu-Gly-Lys(Ac)-AMC as substrate after 3 hrs by fluorescence assay
# [14] = molecular target: Nicotinamide phosphoribosyltransferase (Homo sapiens, UniProt P43490); details: 10 uM
# Nicotinamide phosphoribosyltransferase, sequence (P43490 whole entry, looked up): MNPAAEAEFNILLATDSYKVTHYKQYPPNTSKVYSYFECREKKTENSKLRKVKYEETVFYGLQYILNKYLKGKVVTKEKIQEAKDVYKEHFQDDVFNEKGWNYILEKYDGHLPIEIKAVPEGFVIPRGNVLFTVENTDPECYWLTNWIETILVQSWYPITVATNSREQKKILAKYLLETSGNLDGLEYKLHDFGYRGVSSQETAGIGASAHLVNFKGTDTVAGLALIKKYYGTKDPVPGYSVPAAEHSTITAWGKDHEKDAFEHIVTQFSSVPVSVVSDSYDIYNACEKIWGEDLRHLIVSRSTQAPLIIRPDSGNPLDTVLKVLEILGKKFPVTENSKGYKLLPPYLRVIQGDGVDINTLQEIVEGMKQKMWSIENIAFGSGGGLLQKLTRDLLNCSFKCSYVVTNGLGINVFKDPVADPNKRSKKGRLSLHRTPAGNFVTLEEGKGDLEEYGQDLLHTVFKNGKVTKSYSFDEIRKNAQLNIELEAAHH
smiles,measurement,setting,value
Nc1ccccc1NC(=O)c1ccc(Cn2cc(-c3ccc(C(=O)NCc4cccnc4)cc3)nn2)cc1,Activity,HCT-116 [1],22.15%
same,IC50,Histone deacetylase 1 [2],55 nM
same,IC50,MDA-MB-231,10000 nM
same,IC50,Histone deacetylase 2,75 nM
same,IC50,[3],> 100000 nM
same,IC50,Histone deacetylase 4,> 100000 nM
same,Activity,HCT-116 [4],12.46%
same,Activity,HCT-116 [5],Active
same,Activity,HCT-116 [6],inactive
same,Activity,HCT-116 [7],Active
same,Activity,HCT-116 [8],19%
same,Activity,HCT-116 [9],39%
same,inhibition,Homo sapiens [10],Active
same,inhibition,Homo sapiens [11],Active
same,inhibition in vivo at 25 mg/kg,HCT-116 [12],69%
same,IC50,Histone deacetylase 1 [13],24 nM
same,ΔTm,[14],1.58 °C
